# Screening results as filed in PubChem BioAssay.
# CAL PDZ FP-1 – human CAL PDZ-peptide interaction inhibition. AID 504414. purified CAL PDZ, TMR-peptide fluorescence polarization, 1 h. actives 0.02% (n = 330,000). Q9HD26. inhibition, % at 20 µM;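 active means highest replicate inhibition of at least 40%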
#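 Material: tagged CAL PDZ protein CerCALP, purified; buffer or medium: sodium phosphate/NaCl buffer pH 7.4 with TCEP, IgG, Thesit; also added: fluorescent TMR peptide probe; schedule: 1 h incubation at room temperature before polarization reading; technique: fluorescence polarization from S- and P-plane intensities, G-factor corrected; control set: unlabelled peptide and DMSO controls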
# CAL PDZ FP-2 – inhibitors of human CAL PDZ peptide binding. inhibition, % at 24.9 µM. purified CAL PDZ, TMR-peptide fluorescence polarization, 1 h. actives 0.92% (n = 300,000). Q9HD26;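 active means mean inhibition of at least 30% with at least half of replicates also reaching 30%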
# CDK5 inh – CDK5/p35 (human) kinase inhibition; Q00535+Q15078; Recombinant CDK5/p35, ADP-Glo luminescence, 60 min; inhibition, % at 10 µM; actives 0.01% (n = 330,000);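 active means highest replicate inhibition of at least 50% and at least 75% of replicates reaching 50%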
# S100A4 MyoIIA – blocks human S100A4 binding to myosin IIA peptide | P26447 | S100A4/TAMRA-MyoIIA peptide fluorescence polarization | AID 652163 | inhibition, % at 10.7 µM | actives 0.14% (n = 360,000);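 active means mean inhibition of at least 70% across replicates, with every replicate also reaching that level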
# Target sequence (P26447 whole entry, looked up): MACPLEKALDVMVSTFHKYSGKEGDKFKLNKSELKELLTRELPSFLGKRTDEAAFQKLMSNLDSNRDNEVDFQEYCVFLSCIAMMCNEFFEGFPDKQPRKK
#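 Assay system: human S100A4 monomer with TAMRA-labelled myosin IIA peptide / Buffer or medium: Calcium-containing HEPES buffer, pH 7.2 / Reagent: TAMRA-labelled myosin IIA heavy-chain peptide probe, 5 nM / Compound: one dose per compound / Timing: polarization read 5 min after assay mix addition, stable 5–60 min / Benchmarks: neutral control DMSO, positive control TFP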
# dFosB activator – activators of mouse delta FosB homodimer; P13346; purified delta FosB, TAMRA-CDK5 oligo fluorescence polarization; percent of positive-control signal above neutral wells; activation, % at 25 µM; actives 0.99% (n = 340,000); AID 493131;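 active means mean activation above about 17%, with every replicate also reaching it, limit read from the data, passing the limit was not always enough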
# Target sequence (P13346 whole entry, looked up): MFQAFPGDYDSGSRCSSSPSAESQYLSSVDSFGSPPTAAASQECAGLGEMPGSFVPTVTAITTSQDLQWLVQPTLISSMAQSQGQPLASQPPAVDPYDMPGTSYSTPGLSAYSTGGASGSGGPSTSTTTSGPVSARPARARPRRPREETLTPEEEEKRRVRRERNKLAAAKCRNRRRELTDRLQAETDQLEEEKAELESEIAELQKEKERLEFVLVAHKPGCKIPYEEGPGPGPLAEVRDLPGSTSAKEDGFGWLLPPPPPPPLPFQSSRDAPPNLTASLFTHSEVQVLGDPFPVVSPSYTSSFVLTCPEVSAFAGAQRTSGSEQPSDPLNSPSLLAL
# Statin myotox sup – suppressors of simvastatin-induced myotoxicity in C2C12 myotubes. ATP luminescence, 48 h; scaled: DMSO 0, geranylgeraniol control 100. rescue of ATP level, % at 7.49 µM. actives 0.78% (n = 330,000);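 active means mean ATP rescue above about 67%, or every replicate alone reaching that limit, limit read from the data, passing the limit was not always enough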;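 further: myotubes were challenged with 10 µM simvastatin during compound exposure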
# Numbers stand for hits; n = inactive; x = no result shown. Shown are actives, neighbours in structure and some others; about 2% of the full set was active somewhere.
SMILES,CAL PDZ FP-1,CAL PDZ FP-2,CDK5 inh,S100A4 MyoIIA,dFosB activator,Statin myotox sup
CCCCN(CC)c1nc(N)c(C#N)c(CC#N)c1C#N,x,n,n,x,n,n
CSCCC(NC(=O)COc1ccccc1)C(=O)OCCOc1ccc(C)cc1 (stereo unspecified),n,n,n,n,n,n
O=C(CSc1nnc(CNC(=O)c2ccccc2F)o1)NC1CCCC1,n,37,n,n,n,n
Cc1ccc(NC2CCCN(C(=O)CCN3CCCCO3)C2)cc1C (stereo unspecified),n,62,n,n,n,n
COc1ccc(OCC(=O)Nc2ccccc2C(=O)N2CCOCC2)cc1,n,51.2,n,n,n,x
CCc1nnc(SCC(=O)Nc2ccc(C(C)=O)cc2)nc1CC,n,n,n,x,n,113
CC(C(=O)Nc1ccc(C(=O)O)c(O)c1)N1C(=O)/C(=C\c2ccco2)SC1=S (stereo unspecified),n,n,n,x,n,126
Cc1ccc(OCC(=O)Nc2nnc(S(=O)(=O)N3CCCCCC3)s2)cc1C,n,x,n,n,n,n
C=CCNc1nc(Nc2ccc([N+](=O)[O-])cc2)nc(N2CCCC2)n1,n,n,n,x,62.1,x
CCc1cccc(NC(=O)C2CCN(S(=O)(=O)c3ccc4[nH]c(=O)ccc4c3)CC2)c1,n,x,n,n,n,n
CC(=O)c1c(C)[nH]c(C(=O)CSc2nnc(C3CCCCC3)n2N)c1C,n,n,n,x,n,122
Cc1ccc(-c2[nH][nH]c(=O)c(=O)c2N=Nc2ccccc2)cc1,n,x,n,n,n,211.3
COCC(=O)Nc1ccc2c(c1)[C@H]1C[C@H](CC(=O)N3CCCCC3)O[C@H](CO)[C@H]1O2,x,x,x,x,x,n
O=C(Cc1ccccc1)NCC(=O)N1CCCC1,n,x,n,n,n,n
COc1ccc(Cl)cc1C(=O)NNC(=O)CNC(=O)c1ccc(C)s1,n,54.0,n,n,n,n
COC(=O)C(CCSC)NC(=O)/C=C/c1ccc(OC)cc1 (stereo unspecified),n,n,n,n,n,x
Cc1noc(C)c1NC(=O)N(C)C[C@H]1Oc2ccc(NC(=O)C3CC3)cc2CC(=O)N([C@@H](C)CO)C[C@H]1C,x,x,x,n,x,n
O=C(N/N=C/c1cccnc1)c1[nH]ncc1Br,n,49.4,n,n,n,n
Clc1ccc(N2COC3c4cccc5cccc(c45)C32)cc1 (stereo unspecified),n,n,n,x,n,n
CCC(=O)Nc1ccc2c(c1)OC[C@H](C)N(C(=O)c1ccccn1)C[C@H](C)[C@H](OC)CN(C)C2=O,x,x,x,n,x,x
CC(C)NC(=O)Nc1ccc2c(c1)C(=O)N([C@@H](C)CO)C[C@H](C)[C@H](CN(C)C(=O)Nc1ccccc1)OCCCC[C@H](C)O2,x,x,x,n,x,x
CNc1nc(N/N=C/c2cc([N+](=O)[O-])ccc2F)nc(Nc2ccccc2)n1,n,n,n,n,94,n
CCn1c(CN2c3ccccc3Sc3ccccc32)n[nH]c1=S,n,n,n,n,n,86.0
Cc1ccccc1Cn1c(C)cc(C)c(C#N)c1=O,n,n,n,n,n,x
O=C(N[C@@H](Cc1c[nH]c2ccccc12)C(=O)O)C1CCN(S(=O)(=O)c2ccc(Cl)cc2)CC1,n,32.2,n,n,n,n
SMILES,CAL PDZ FP-1,CAL PDZ FP-2,CDK5 inh,S100A4 MyoIIA,dFosB activator,Statin myotox sup
Cc1ccc(S(=O)(=O)N2CCOCC2)cc1C(=O)N1CCN(c2ncccn2)CC1,n,51,n,n,n,n
CCOC(=O)N1CCN(C(=O)c2ccc3c(c2)sc2nc(-c4ccc(OC)cc4)cn23)CC1,n,38.2,n,n,n,n
C[C@H](CO)N1C[C@H](C)[C@@H](CN(C)Cc2cncnc2)Oc2cc(-c3cccnc3)ccc2S1(=O)=O,x,x,x,n,x,n
O=C(c1cc(Cl)ccc1F)N1CCCC(Nc2ccc3c(c2)OCCO3)C1 (stereo unspecified),n,37,n,n,n,n
COc1ccc(C(=O)Sc2ccc(C)cc2)cc1OC,n,n,n,x,n,n
Cc1ccc(NC(=O)Nc2ccc(Cl)cc2)c(Br)c1,n,n,n,x,n,x
CC(C)c1cn(CC[C@@H]2CC[C@@H](NC(=O)C3CCCC3)[C@H](CO)O2)nn1,x,x,x,n,x,n
